From PubChem BioAssay AID623920 (The Scripps Research Institute Molecular Screening Center, 2012)
Where “and” joins values, the source holds several entries; their conditions need not be identical. Equal values may be shown once. Calls of active or inactive are those of the source.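 How the source made its calls: active means compounds halving RecBCD DNA-cutting activity at 52000 nM or lower IC50; inactive means the rest.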

Each compound was assayed against RecBCD enzyme subunit RecC (Escherichia coli (strain K12)) + RecBCD enzyme subunit RecB (Escherichia coli (strain K12)) (UniProt P07648+P08394) (assay: purified RecBCD nuclease inhibitors, dose response, counter-screen for AddAB inhibitor project, biochemical, radioactivity readout, powder samples (AID 623920)). Details: [3H] dsDNA nuclease, TCA-soluble radioactivity.
RecBCD enzyme subunit RecC (Escherichia coli (strain K12)) + RecBCD enzyme subunit RecB (Escherichia coli (strain K12)), sequence (P07648 whole entry, looked up): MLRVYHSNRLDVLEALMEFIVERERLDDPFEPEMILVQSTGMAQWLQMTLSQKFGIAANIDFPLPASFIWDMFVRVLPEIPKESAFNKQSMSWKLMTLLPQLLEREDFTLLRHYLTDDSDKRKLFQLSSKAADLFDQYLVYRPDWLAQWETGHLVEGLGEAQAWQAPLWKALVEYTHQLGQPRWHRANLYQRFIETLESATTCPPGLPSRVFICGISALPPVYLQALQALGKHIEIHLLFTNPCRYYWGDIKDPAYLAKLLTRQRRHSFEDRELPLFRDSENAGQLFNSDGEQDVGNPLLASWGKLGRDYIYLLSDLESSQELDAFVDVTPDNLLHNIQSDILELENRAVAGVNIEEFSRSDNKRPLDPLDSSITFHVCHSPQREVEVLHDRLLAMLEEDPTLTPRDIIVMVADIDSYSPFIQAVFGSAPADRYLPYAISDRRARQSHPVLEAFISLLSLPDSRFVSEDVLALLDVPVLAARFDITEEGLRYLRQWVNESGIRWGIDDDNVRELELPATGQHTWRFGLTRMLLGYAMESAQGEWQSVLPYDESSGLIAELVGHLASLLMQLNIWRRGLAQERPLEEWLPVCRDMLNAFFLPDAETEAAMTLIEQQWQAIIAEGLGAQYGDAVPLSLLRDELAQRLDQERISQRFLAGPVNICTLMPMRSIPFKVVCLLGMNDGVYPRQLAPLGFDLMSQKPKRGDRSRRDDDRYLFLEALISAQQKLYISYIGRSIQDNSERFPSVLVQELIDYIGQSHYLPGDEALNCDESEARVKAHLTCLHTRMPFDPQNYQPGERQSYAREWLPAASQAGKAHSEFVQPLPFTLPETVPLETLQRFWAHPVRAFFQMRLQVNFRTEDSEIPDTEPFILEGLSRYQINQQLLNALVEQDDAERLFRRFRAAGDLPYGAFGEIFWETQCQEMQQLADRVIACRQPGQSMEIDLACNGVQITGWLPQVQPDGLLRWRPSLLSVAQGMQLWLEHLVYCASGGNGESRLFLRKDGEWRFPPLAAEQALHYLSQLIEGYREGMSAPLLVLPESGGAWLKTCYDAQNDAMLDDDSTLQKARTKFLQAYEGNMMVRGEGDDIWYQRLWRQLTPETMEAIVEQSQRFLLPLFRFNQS
RecBCD enzyme subunit RecC (Escherichia coli (strain K12)) + RecBCD enzyme subunit RecB (Escherichia coli (strain K12)), sequence (P08394 whole entry, looked up): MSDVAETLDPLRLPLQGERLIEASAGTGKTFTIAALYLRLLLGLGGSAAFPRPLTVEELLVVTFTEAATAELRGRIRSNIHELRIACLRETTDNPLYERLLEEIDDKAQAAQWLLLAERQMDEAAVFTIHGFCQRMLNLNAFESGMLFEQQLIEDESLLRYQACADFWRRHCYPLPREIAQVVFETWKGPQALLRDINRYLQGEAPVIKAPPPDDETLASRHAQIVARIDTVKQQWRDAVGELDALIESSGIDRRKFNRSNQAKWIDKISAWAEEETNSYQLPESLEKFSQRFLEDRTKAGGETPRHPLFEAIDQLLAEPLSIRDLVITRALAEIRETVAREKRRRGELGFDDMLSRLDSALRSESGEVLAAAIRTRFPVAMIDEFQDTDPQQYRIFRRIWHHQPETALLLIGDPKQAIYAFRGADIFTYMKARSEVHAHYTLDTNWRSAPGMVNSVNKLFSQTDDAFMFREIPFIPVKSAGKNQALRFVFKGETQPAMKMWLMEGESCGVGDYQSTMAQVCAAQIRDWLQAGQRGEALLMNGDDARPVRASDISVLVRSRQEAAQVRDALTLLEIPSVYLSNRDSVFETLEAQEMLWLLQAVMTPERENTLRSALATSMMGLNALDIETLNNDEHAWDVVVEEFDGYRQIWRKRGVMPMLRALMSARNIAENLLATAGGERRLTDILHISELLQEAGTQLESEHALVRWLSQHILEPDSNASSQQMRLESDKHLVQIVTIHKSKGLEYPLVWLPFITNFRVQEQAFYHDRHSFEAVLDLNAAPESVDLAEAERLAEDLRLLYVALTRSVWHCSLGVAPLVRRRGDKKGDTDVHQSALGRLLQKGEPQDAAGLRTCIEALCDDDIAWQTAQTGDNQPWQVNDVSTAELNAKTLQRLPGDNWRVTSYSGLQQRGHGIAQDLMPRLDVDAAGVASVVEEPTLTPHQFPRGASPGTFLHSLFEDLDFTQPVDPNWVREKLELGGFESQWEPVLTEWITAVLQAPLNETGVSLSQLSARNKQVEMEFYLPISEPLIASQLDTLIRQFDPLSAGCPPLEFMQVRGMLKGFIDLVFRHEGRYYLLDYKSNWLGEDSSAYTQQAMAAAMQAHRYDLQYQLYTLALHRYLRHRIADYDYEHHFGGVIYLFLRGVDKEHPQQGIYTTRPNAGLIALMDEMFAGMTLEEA
Method in brief: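 Material: purified E. coli RecBCD / Input: RecBCD enzyme at 0.15 units (4.5 nM) per reaction / Probe or stimulus: [3H] T7 dsDNA, 6 µM nucleotides / Timing: reaction 20 min, 37 °C / Signal: scintillation counting of TCA-soluble radioactive DNA products / Read-out basis: IC50 from percent RecBCD activity / Control set: enzyme-free background / Replication: triplicate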
`CCn1cc(C(=O)O)c(=O)c2cnc(N3CCN(C(=S)NC(C)c4ccccc4)CC3)nc21` (stereo unspecified) showed an IC50 of 18 µM.
In the case of `CCn1cc(C(=O)O)c(=O)c2cnc(N3CCN(C(=S)Nc4ccc(Cl)cc4)CC3)nc21`, the IC50 is reported as 11 µM.
`CC(=O)Nc1ccc2nc(NC(=O)c3ccc([N+](=O)[O-])o3)sc2c1` was tested, and the IC50 was > 100 µM (inactive).
For `Cc1ccc(C(=O)Nc2sc3c(c2C#N)CCCCC3)o1`, the IC50 was > 100 µM (inactive).
In the case of `COC(=O)c1c(-c2ccccc2)csc1NC(=O)c1cnccn1`, the IC50 is reported as 22 µM.
With `N#Cc1c(NC(=O)c2ccccc2)sc2c1CCC2` the IC50 was > 100 µM (inactive).
`CCn1cc(C(=O)O)c(=O)c2cc(F)c(N3CCN(C(=S)Nc4cccc(C(F)(F)F)c4)CC3)cc21` was tested, and the IC50 was 3 µM.
In the case of `N#Cc1c(NC(=O)c2ccc(-c3ccccc3[N+](=O)[O-])o2)sc2c1CCCC2`, the IC50 is reported as > 100 µM (inactive).
For `CCn1cc(C(=O)O)c(=O)c2cnc(N3CCN(C(=S)Nc4ccccc4C(F)(F)F)CC3)nc21`, the IC50 was 13 µM and 40 µM.
For `O=C(NCc1cccnc1)c1ccc([N+](=O)[O-])o1`, the IC50 was > 100 µM (inactive).
With `CCn1cc(C(=O)O)c(=O)c2cnc(N3CCN(C(=S)NC4CC5CCC4C5)CC3)nc21` (stereo unspecified) the IC50 was “inactive”.
For `N#Cc1c(NC(=O)c2cnccn2)sc2c1CCCC2`, the IC50 was 33 µM and 42 µM.
`CCn1cc(C(=O)O)c(=O)c2cnc(N3CCN(C(=S)NCc4ccccc4)CC3)nc21` showed an IC50 of 20 µM.
With `N#Cc1c(NC(=O)c2ccc([N+](=O)[O-])o2)sc2c1CCC2` the IC50 was 51 µM.
`CNC(=O)c1c(NC(=O)c2nc(SCc3ccccc3)ncc2Cl)sc2c1CCCC2` was tested, and the IC50 was “inactive”.
With `O=C(OCC(=O)c1cccs1)c1ccc([N+](=O)[O-])o1` the IC50 was > 100 µM (inactive).
With `N#Cc1c(NC(=O)c2ccccc2C(=O)O)sc2c1CCCC2` the IC50 was > 100 µM (inactive).
With `O=C(Nc1cccc(NC(=O)c2ccccc2Cl)c1)c1ccc([N+](=O)[O-])o1` the IC50 was > 100 µM (inactive).
With `O=C(Nc1ccc(N2CCOCC2)cc1)c1ccc([N+](=O)[O-])o1` the IC50 was > 100 µM (inactive).
Work on `CCn1cc(C(=O)O)c(=O)c2cnc(N3CCN(C(=S)Nc4cccc(C(F)(F)F)c4)CC3)nc21` yielded an IC50 of 4 µM.
For `NC(=O)c1ccsc1NC(=O)COC(=O)c1ccc([N+](=O)[O-])o1`, the IC50 was > 100 µM (inactive).
With `Cc1cccnc1NC(=O)c1ccc([N+](=O)[O-])o1` the IC50 was > 100 µM (inactive).
For `N#Cc1c(NC(=O)c2cccc(F)c2)sc2c1CCCC2`, the IC50 was > 100 µM (inactive).
In the case of `C=CCn1c(Sc2ncc([N+](=O)[O-])s2)n[nH]c1=O`, the IC50 is reported as > 166 µM (inactive).
`Cc1ccc2nc(/C(C#N)=C\c3ccc([N+](=O)[O-])o3)[nH]c2c1` was tested, and the IC50 was > 100 µM (inactive).
With `N#Cc1c(NC(=O)c2ccco2)sc2c1CCC2` the IC50 was “inactive”.
For `CC1(C)Cc2c(sc(NC(=O)c3ccco3)c2C#N)CO1`, the IC50 was > 100 µM (inactive).
Work on `CCn1cc(C(=O)O)c(=O)c2cnc(N3CCN(C(=S)NC(=O)c4cccc(C)c4)CC3)nc21` yielded an IC50 of 9 µM.
For `O=C(Nc1ncccn1)c1ccc([N+](=O)[O-])o1`, the IC50 was > 100 µM (inactive).
`Cc1sc(NC(=O)c2ccc(Br)o2)c(C#N)c1C` gave an IC50 of 47 µM.
In the case of `CCn1cc(C(=O)O)c(=O)c2cc(F)c(N3CCN(C(=S)Nc4ccccc4C(F)(F)F)CC3)cc21`, the IC50 is reported as 40 µM.
